Assay results reported in ChEMBL document CHEMBL1126131, “6-Alkyl-12-formylindolo[2,1-a]isoquinolines. Syntheses, estrogen receptor binding affinities, and stereospecific cytostatic activity” (1992).
Several values for one entry are separate records, joined by “and”; a condition that tells them apart may be missing. Equal values may be shown once.

Assays:
[1] = biological target: Estrogen receptor (Bos taurus) (UniProt Q9XSB5+P49884); assay: Relative binding affinity for calf uterine estrogen receptor compared to 17-beta-estradiol (E2); format: protein assay
Procedure, shortened: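 Competitive binding in calf uterine cytosol (final protein 3 mg/mL) in Tris-EDTA-NaN3 buffer, pH 7.5. 5 nM [3H]17β-estradiol plus competitor at 10^-9 to 10^-5 M, 18 h at 4 °C. Free ligand removed with dextran-coated charcoal (90 min, 4 °C). Nonspecific binding from 4 μM estradiol. RBA = ratio of estradiol to test molar concentrations giving 50% displacement × 100.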

[2] = tested on: MDA-MB-231; assay: Inhibition of hormone-independent MDA-MB 231 mammary tumor cell proliferation at 1*10e-5 M; format: functional, Homo sapiens
Procedure, shortened: (§1)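 MDA-MB 231 cells were grown in McCoy 5a medium with 10% NCS and were pre-grown 3 d in microplates before drug medium was added (controls 0.1% DMF). After 2 days of incubation, wells were fixed with 1% glutaraldehyde, stained with 0.02% crystal violet, and read by optical density. T/C (%) was corrected for initial density (vinblastine 10^-7 M). 16 replicates ± SD.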

[3] = tested on: MDA-MB-231; assay: Inhibition of hormone-independent MDA-MB 231 mammary tumor cell proliferation at 1*10e-6 M; format: functional, Homo sapiens; procedure, shortened: as §1
[4] = tested on: MDA-MB-231; assay: Inhibition of hormone-independent MDA-MB 231 mammary tumor cell proliferation at 1*10e-7 M; format: functional, Homo sapiens; procedure, shortened: as §1
[5] = tested on: MDA-MB-231; assay: Inhibition of hormone-independent MDA-MB 231 mammary tumor cell proliferation at 5*10e-6 M; format: functional, Homo sapiens; procedure, shortened: as §1
[6] = tested on: MCF7; assay: Inhibition of hormone-sensitive MCF-7 mammary tumor cell proliferation at 1*10e-5 M; format: functional, Homo sapiens
Procedure, shortened: (§2)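 MCF-7 cells were grown in modified improved MEM with 10% newborn calf serum at 37 °C and 5% CO2, plated in 96-well plates for 3 d, then given drug medium (controls 0.1% DMF). After 3 days, cells were glutaraldehyde-fixed and crystal violet-stained; T/C = test/control optical density, corrected for initial density (vinblastine 10^-7 M). 16 replicates ± SD.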

[7] = tested on: MCF7; assay: Inhibition of hormone-sensitive MCF-7 mammary tumor cell proliferation at 1*10e-6 M; format: functional, Homo sapiens; procedure, shortened: as §2
[8] = tested on: MCF7; assay: Inhibition of hormone-sensitive MCF-7 mammary tumor cell proliferation at 1*10e-7 M; format: functional, Homo sapiens; procedure, shortened: as §2
[9] = tested on: MCF7; assay: Inhibition of hormone-sensitive MCF-7 mammary tumor cell proliferation at 5*10e-6 M; format: functional, Homo sapiens; procedure, shortened: as §2
[10] = biological target: T1, Estrogen receptor (Mus musculus) (UniProt O08537+P19785); assay: Percent inhibition of estrone-stimulated uterotrophic effect in mice at 250 ug dose; format: functional
T1 sequence (O08537 whole entry, looked up): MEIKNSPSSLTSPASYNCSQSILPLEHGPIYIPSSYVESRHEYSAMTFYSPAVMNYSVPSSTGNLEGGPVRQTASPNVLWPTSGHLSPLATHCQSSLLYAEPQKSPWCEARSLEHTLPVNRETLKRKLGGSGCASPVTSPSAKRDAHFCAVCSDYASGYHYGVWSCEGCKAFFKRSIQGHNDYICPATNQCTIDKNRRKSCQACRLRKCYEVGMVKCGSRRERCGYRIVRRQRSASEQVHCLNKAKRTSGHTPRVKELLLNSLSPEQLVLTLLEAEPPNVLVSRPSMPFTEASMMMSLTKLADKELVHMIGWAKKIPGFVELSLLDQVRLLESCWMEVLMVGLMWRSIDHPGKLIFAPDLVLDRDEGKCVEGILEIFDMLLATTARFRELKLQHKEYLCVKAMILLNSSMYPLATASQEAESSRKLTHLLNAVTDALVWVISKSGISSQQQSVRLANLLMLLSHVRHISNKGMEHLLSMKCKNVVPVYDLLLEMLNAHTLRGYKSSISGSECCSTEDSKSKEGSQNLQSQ
T1 sequence (P19785 whole entry, looked up): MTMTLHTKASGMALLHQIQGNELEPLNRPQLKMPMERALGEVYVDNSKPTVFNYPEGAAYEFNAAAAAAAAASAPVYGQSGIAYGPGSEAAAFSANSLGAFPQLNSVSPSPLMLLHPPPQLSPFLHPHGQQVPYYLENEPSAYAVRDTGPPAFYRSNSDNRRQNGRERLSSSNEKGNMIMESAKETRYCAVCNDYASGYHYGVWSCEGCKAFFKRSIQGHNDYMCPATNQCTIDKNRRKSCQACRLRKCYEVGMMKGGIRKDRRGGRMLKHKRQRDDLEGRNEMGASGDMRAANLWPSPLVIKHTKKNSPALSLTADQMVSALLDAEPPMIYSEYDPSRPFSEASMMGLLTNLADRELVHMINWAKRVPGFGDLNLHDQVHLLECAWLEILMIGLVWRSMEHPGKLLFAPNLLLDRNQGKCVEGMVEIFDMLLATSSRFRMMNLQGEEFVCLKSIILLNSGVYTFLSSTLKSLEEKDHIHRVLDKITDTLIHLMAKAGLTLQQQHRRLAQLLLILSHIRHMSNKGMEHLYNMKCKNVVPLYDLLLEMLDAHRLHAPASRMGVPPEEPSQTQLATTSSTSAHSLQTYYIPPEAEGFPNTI
Procedure, shortened: (§3)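 Antiuterotrophic test in immature female NMRI mice (20 days old). Estrone 0.4 μg was co-injected with the compound in olive oil, sc daily for three days. Uterine dry weight per body weight was read 24 h after the last dose. Inhibition (%) = 100 − [(W_S,T − W_V)/(W_S − W_V) × 100], where W_V is the vehicle control.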

[11] = biological target: T1, Estrogen receptor (Mus musculus); assay: Percent inhibition of estrone-stimulated uterotrophic effect in mice at 50 ug dose; format: functional; procedure, shortened: as §3
[12] = biological target: T1, Estrogen receptor (Mus musculus); assay: Percent inhibition of estrone-stimulated uterotrophic effect in mice at 10 ug dose; format: functional; procedure, shortened: as §3
[13] = biological target: T1, Estrogen receptor (Mus musculus); assay: Percent inhibition of estrone-stimulated uterotrophic effect in mice at 2 ug dose; format: functional; procedure, shortened: as §3
[14] = biological target: T1, Estrogen receptor (Mus musculus); assay: Anti-uterotrophic effect in mice as uterine weight(mg) relative to body weight(g) at 10 ug dose; format: functional
Procedure, shortened: (§4)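 Immature female NMRI mice, 20 days old, groups of six to ten; compound plus standard estrone 0.4 μg in olive oil (100 μL/animal) given sc on three consecutive days. Killed 24 h after last injection; uteri fixed in Bouin solution 2 h, dried at 100 °C for 18 h, weighed. Relative weight = uterine dry weight (mg)/body weight (g) × 100; mean of 6 animals ± SD.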

[15] = biological target: T1, Estrogen receptor (Mus musculus); assay: Anti-uterotrophic effect in mice as uterine weight(mg) relative to body weight(g) at 2 ug dose; format: functional; procedure, shortened: as §4
[16] = biological target: T1, Estrogen receptor (Mus musculus); assay: Anti-uterotrophic effect in mice as uterine weight(mg) relative to body weight(g) at 250 ug dose; format: functional; procedure, shortened: as §4
[17] = biological target: T1, Estrogen receptor (Mus musculus); assay: Uterotrophic effect in mice as uterine weight(mg) relative to body weight(g) at 10 ug dose; format: functional, tissue-based
Procedure, shortened: (§5)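 Uterotrophic test: 20-day-old immature female NMRI mice, six to ten per group, received compound alone in olive oil (100 μL/animal) sc on three consecutive days; controls received vehicle. After 24 h, uteri were Bouin-fixed 2 h and dried 18 h at 100 °C. Uterine dry weight (mg)/body weight (g) × 100; mean of 6 ± SD.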

[18] = biological target: T1, Estrogen receptor (Mus musculus); assay: Uterotrophic effect in mice as uterine weight(mg) relative to body weight(g) at 2 ug dose; format: functional, tissue-based; procedure, shortened: as §5
[19] = biological target: T1, Estrogen receptor (Mus musculus); assay: Uterotrophic effect in mice as uterine weight(mg) relative to body weight(g) at 250 ug dose; format: functional, tissue-based; procedure, shortened: as §5
[20] = biological target: T1, Estrogen receptor (Mus musculus); assay: Uterotrophic effect in mice as uterine weight(mg) relative to body weight(g) at 50 ug dose; format: functional, tissue-based; procedure, shortened: as §5
[21] = biological target: T1, Estrogen receptor (Mus musculus); assay: Anti-uterotrophic effect in mice as uterine weight(mg) relative to body weight(g) at 50 ug dose; format: functional; procedure, shortened: as §4

Row | Compound | relative binding affinity (RBA) [1] | T/C [2] | T/C [3] | T/C [4] | T/C [5] | T/C [6] | T/C [7] | T/C [8] | T/C [9] | inhibition [10] | inhibition [11] | inhibition [12] | inhibition [13] | Relative uterus weight [14] | Relative uterus weight [15] | Relative uterus weight [16] | Relative uterus weight [17] | Relative uterus weight [18] | Relative uterus weight [19] | Relative uterus weight [21] | further results
1 | CCC1Cc2cc(OC(C)=O)ccc2-c2c(C=O)c3ccc(OC(C)=O)cc3n21 (stereo not drawn) | 1.3 | 10% | 92% | 101% | 34% | 0% | 83% | 89% | 2% | 38% | 27% | 14% | 17% | 49 | 47.9 | 40.2 | 17.7 | 15.9 | 22.8 | 44.2 | Relative uterus weight [20]: 18.2
2 | CCCC1Cc2cc(OC(C)=O)ccc2-c2c(C=O)c3cc(OC(C)=O)ccc3n21 (stereo not drawn) | 2.6 | 9% | 106% | 109% | 43% | 0% | 86% | 99% | 9% | 28% | 26% | 20% | 27% | 41.1 | 38.8 | 38.5 | 21.1 | 16.9 | 32.9 | 39.2 | Relative uterus weight [20]: 24.9
3 | CCCCCC1Cc2cc(OC(C)=O)ccc2-c2c(C=O)c3cc(OC(C)=O)ccc3n21 (stereo not drawn) | 1.9 | 47% | 100% | 105% | 80% | 37% | 94% | 102% | 77% | 8% | 24% | 14% | 0% | 51 | 57.3 | 53.8 | 16 | 17.9 | 22.5 | 47.1 | Relative uterus weight [20]: 20.2
4 | CC/C(=C(\c1ccccc1)c1ccc(OCCN(C)C)cc1)c1ccccc1 [TAMOXIFEN] | – | – | – | – | – | 18% | 57% | 85% | 43% | – | – | – | – | – | – | – | – | – | – | – | –
5 | CCCC1Cc2cc(OC(C)=O)ccc2-c2c(C=O)c3ccc(OC(C)=O)cc3n21 (stereo not drawn) | 0.5 | 14% | 31% | 100% | 15% | 0% | 1% | 71% | 0% | 65% | 35% | 41% | 39% | 38.4 and 16.9 | 39.4 | 29.5 | 17.1 | 20.4 | 17.4 | 40.7 | –
6 | CCC1Cc2cc(OC(C)=O)ccc2-c2c(C=O)c3cc(OC(C)=O)ccc3n21 (stereo not drawn) | 3.3 | 52% | 111% | 106% | 86% | 12% | 91% | 85% | 43% | 80% | 74% | 22% | 25% | 46.1 | 45.3 | 24.6 | 17.2 | 18.2 | 41.8 | 27 | Relative uterus weight [20]: 20.5
7 | CC(=O)Oc1ccc2c(c1)CC(C)n1c-2c(C=O)c2cc(OC(C)=O)ccc21 (stereo not drawn) | 3.9 | 61% | 104% | 109% | 94% | 23% | 94% | 93% | 54% | 32% | 49% | 36% | 0% | 42.8 | 60.5 | 44.4 | 18.2 | 14.8 | 43.2 | 36.5 | Relative uterus weight [20]: 24.6
8 | CC(=O)Oc1ccc2c(c1)CC(C)n1c-2c(C=O)c2ccc(OC(C)=O)cc21 (stereo not drawn) | 1.7 | 45% | 112% | 109% | 79% | 1% | 106% | 97% | 36% | 38% | 30% | 14% | 20% | 48.5 | 45.3 | 39.7 | 18.2 | 19.6 | 19.9 | 42.6 | Relative uterus weight [20]: 18.2
9 | CCCCCC1Cc2cc(OC(C)=O)ccc2-c2c(C=O)c3ccc(OC(C)=O)cc3n21 (stereo not drawn) | 0.6 | 27% | 105% | 118% | 70% | 0% | 90% | 101% | 0% | 38% | 52% | 25% | 19% | 46.4 | 49 | 41.2 | 16.6 | 16.4 | 19.5 | 35.6 | Relative uterus weight [20]: 15.8
10 | CCCCC1Cc2cc(OC(C)=O)ccc2-c2c(C=O)c3cc(OC(C)=O)ccc3n21 (stereo not drawn) | 2.1 | 12% | 73% | 116% | 12% | 0% | 12% | 81% | 0% | 50% | 18% | 17% | 20% | 48.2 | 46.7 | 34.3 | 18.6 | 20.2 | 25.5 | 47.8 | Relative uterus weight [20]: 9.1
11 | CCCCC1Cc2cc(OC(C)=O)ccc2-c2c(C=O)c3ccc(OC(C)=O)cc3n21 (stereo not drawn) | 0.7 | 16% | 30% | 104% | 24% | 0% | 0% | 66% | 0% | 19% | 8% | 20% | 6% | 46.7 | 52.8 | 47.5 | 13.7 | 16.7 | 10.6 | 51.8 | Relative uterus weight [20]: 12.3
